Results as given in ChEMBL document CHEMBL4411328, “Synthesis and Structural/Functional Characterization of Selective M14 Metallocarboxypeptidase Inhibitors Based on Phosphinic Pseudopeptide Scaffold: Implications on the Design of Specific Optical Probes” (J Med Chem, 2019).
Activity calls are given as the source filed them. No cut-off for these calls is given here.

How the values were obtained:
Carboxypeptidase A2 = molecular target: T1, Carboxypeptidase A2 (Homo sapiens, UniProt P48052); assay: Inhibition of human CPA2 using AAFP as substrate preincubated for 45 mins to 2 hrs measured at 30 sec intervals for 15 mins by UV/vis-spectrophotometry
T1 sequence (P48052 whole entry): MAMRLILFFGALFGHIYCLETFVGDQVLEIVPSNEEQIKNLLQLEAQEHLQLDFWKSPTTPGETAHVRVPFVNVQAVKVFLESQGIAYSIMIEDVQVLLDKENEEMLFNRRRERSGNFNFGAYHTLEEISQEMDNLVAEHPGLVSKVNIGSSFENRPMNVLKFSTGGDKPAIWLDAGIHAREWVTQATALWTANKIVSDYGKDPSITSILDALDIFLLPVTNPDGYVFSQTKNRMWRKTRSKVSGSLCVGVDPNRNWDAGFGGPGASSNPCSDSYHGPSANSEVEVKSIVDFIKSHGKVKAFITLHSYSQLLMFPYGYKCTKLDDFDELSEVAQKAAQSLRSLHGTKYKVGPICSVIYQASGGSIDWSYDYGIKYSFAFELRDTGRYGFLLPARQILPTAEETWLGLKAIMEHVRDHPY
Summary of the method: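 hCPA2 was used at 3.0x10-8 M with AAFP substrate at 1.0x10-4 M, read at 355 nm, in 20 mM Tris-HCl pH 7.5, 500 mM NaCl, 1% DMSO, 0.05% Brij-35. After a 45 min preincubation at 37 °C, initial rates were followed at 30 sec intervals for 15 min, in triplicate. Kiapp was fitted by the tight-binding equation.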

Carboxypeptidase A4 = molecular target: T2, Carboxypeptidase A4 (Homo sapiens, UniProt Q9UI42); assay: Inhibition of human CPA4 using AAFP as substrate preincubated for 45 mins to 2 hrs measured at 30 sec intervals for 15 mins by UV/vis-spectrophotometry
T2 sequence (Q9UI42 whole entry): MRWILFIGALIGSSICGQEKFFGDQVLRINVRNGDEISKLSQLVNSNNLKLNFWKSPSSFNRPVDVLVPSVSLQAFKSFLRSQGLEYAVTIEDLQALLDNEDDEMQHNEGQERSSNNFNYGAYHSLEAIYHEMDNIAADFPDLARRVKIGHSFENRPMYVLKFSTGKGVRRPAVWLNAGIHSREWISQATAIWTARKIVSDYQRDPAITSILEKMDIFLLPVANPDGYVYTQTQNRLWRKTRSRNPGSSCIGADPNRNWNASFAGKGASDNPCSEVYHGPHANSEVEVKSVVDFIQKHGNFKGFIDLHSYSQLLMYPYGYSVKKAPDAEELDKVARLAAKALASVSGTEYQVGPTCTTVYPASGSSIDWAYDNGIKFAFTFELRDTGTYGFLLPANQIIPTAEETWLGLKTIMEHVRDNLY
Summary of the method: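 Enzyme was hCPA4 at 4.3x10-8 M, with 1.0x10-4 M AAFP and detection at 355 nm. Inhibitor and enzyme were preincubated 45 min at 37 °C, then initial velocities were taken over 15 min (30 sec reads), in triplicate. Kiapp was obtained from the tight-binding fit.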

[1] = molecular target: T3, Carboxypeptidase A1 (Homo sapiens) (UniProt P15085); assay: Inhibition of human CPA1 using AAFP as substrate assessed as dissociation rate constant measured at pre-steady state by spectrophotometry
T3 sequence (whole entry): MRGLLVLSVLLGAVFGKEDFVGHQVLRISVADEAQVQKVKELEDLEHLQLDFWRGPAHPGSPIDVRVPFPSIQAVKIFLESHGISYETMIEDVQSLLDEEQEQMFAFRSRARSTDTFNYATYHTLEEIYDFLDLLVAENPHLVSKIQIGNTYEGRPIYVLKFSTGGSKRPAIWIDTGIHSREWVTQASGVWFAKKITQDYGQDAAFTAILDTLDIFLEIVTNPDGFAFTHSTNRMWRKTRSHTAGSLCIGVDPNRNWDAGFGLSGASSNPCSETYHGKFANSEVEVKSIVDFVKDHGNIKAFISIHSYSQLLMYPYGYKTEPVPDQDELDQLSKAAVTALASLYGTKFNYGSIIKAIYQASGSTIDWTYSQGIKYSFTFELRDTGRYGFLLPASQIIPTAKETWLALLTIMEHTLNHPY

Carboxypeptidase A1 [2] = molecular target: T4, Carboxypeptidase A1 (Homo sapiens, UniProt P15085); assay: Inhibition of human CPA1 using AAFP as substrate assessed as apparent first-order rate constant measured at pre-steady state by measuring Koff/Kon ratio by spectrophotometry; details: read-out: Ki(app)
T4 sequence (P15085 whole entry): T3 sequence (whole entry)

[3] = molecular target: T3, Carboxypeptidase A1 (Homo sapiens); assay: Inhibition of human CPA1 using AAFP as substrate assessed as association rate constant measured at pre-steady state by spectrophotometry
Carboxypeptidase A1 [4] = molecular target: T4, Carboxypeptidase A1; assay: Inhibition of human CPA1 using AAFP as substrate measured at pre-steady state by spectrophotometry
[5] = molecular target: Cytosolic carboxypeptidase 6 (Homo sapiens) (UniProt Q5VU57); assay: Inhibition of human CCP6 at 1 nM to 1 mM using tubulin as substrate preincubated for 45 mins measured at 30 sec intervals for 15 mins by UV/vis-spectrophotometry
Summary of the method: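 hCCP1 or hCCP6 at 1.0x10-6 g with tubulin (12.5x10-5 g) as substrate in 20 mM Tris-HCl pH 7.5, 100 mM NaCl. Enzyme, inhibitor and buffer preincubated 45 min at 37 °C before substrate addition; run in triplicate.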

[6] = molecular target: Prothrombin (Homo sapiens) (UniProt P00734); assay: Inhibition of human thrombin at 1 nM to 1 mM using benzoylphenyl-valyl-arginine 4-nitroanilide as substrate preincubated for 45 mins measured at 30 sec intervals for 15 mins by UV/vis-spectrophotometry
Summary of the method: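 hThrombin 2.0x10-8 M with 1.0x10-3 M BzFVRPNA in 100 mM Tris-HCl pH 8.0, followed at 414 nm. Enzyme and inhibitor preincubated 45 min at 37 °C; substrate then added; initial velocities every 30 sec for 15 min, in triplicate.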

Papain (Carica papaya) = Papain (Carica papaya) (UniProt P00784); assay: Inhibition of papaya papain at 1 nM to 1 mM using L-pyroglutamyl-Lphenylalanyl-L-leucine-p-nitroanilide peptide as substrate preincubated for 45 mins measured at 30 sec intervals for 15 mins by UV/vis-spectrophotometry
Summary of the method: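 Papain 4.5x10-8 M, PFLNA substrate 4.0x10-4 M, buffer 100 mM phosphate pH 6.5, 100 mM KCl, 0.1 mM EDTA, 3 mM DTT, 0.05% w/v Brij-35; read at 414 nm. 45 min preincubation at 37 °C with inhibitor; initial velocities, 30-sec reads for 15 min, triplicate.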

Bos taurus = species on record: Bos taurus; assay: Inhibition of bovine trypsin at 1 nM to 1 mM using Nalpha-benzoyl-L-arginine 4-nitroanilide hydrochloride as substrate preincubated for 45 mins measured at 30 sec intervals for 15 mins by UV/vis-spectrophotometry
[7] = molecular target: T3, Carboxypeptidase A1 (Homo sapiens); assay: Inhibition of human CPA1 peptide degradation activity at 5 to 500 nM using neurotensin peptide as substrate preincubated for 2 hrs followed by substrate addition and measured up to 7 hrs by MALDI-TOF/TOF spectrometry
Summary of the method: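 Human CPA1 (20nM) digested the model peptide neurotensin over a 0-7h time course, with no inhibitor or with inhibitor at 5 and 500nM. Samples were taken at intervals and analyzed by MALDI-TOF MS.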

Cytosolic carboxypeptidase 6 (Homo sapiens), sequence (Q5VU57 whole entry): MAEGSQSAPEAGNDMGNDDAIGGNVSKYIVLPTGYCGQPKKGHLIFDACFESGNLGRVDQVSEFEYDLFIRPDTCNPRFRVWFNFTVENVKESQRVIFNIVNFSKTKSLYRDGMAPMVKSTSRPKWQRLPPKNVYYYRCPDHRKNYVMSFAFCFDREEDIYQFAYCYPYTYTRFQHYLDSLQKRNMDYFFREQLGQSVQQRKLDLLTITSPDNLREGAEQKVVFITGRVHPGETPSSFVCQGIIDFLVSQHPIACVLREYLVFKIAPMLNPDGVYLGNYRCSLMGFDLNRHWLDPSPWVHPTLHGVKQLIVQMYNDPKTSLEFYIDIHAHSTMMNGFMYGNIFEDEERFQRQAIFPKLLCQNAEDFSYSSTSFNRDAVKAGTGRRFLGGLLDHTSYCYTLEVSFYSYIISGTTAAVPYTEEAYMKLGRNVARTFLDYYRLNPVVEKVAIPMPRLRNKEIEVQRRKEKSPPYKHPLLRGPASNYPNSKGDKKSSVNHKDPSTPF
Papain (Carica papaya), sequence (P00784 whole entry): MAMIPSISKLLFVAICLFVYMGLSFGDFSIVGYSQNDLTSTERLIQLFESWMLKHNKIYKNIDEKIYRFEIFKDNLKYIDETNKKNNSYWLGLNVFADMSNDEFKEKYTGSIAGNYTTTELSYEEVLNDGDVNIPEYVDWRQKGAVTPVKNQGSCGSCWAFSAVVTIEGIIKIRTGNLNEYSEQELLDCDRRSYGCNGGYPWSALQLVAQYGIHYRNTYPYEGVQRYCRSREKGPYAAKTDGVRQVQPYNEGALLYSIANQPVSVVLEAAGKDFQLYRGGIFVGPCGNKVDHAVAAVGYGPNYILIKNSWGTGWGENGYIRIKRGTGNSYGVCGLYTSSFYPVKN

SMILES | Ki (Carboxypeptidase A2) | Ki (Carboxypeptidase A4) | K [1] | Ki (Carboxypeptidase A1 [2]) | K [3] | Ki (Carboxypeptidase A1 [4]) | inhibition [7] | inhibition [5] | inhibition [6] | inhibition (Papain (Carica papaya)) | inhibition (Bos taurus)
CC(=O)N[C@@H](CCCCN)C(=O)N[C@@H](C)P(=O)(O)C[C@@H](CCc1ccccc1)C(=O)O | 2.4 nM | 25.4 nM | – | – | – | – | – | – | – | – | –
CC(=O)N[C@@H](CC(C)C)C(=O)N[C@@H](C)P(=O)(O)C[C@@H](CCc1ccccc1)C(=O)O | 0.7 nM | 3.3 nM | 6 ×10⁻⁵ /s | 0.47 nM | 1.27 ×10⁵ /M/s | 0.14 nM | – | – | – | – | –
CC(=O)N1CCC[C@H]1C(=O)N[C@@H](C)P(=O)(O)C[C@@H](CCc1ccccc1)C(=O)O | 3.2 nM | 7.5 nM | – | – | – | – | – | – | – | – | –
CC(=O)NCCOCCOCC(=O)N[C@@H](Cc1ccc(O)cc1)C(=O)N[C@@H](C)P(=O)(O)C[C@@H](CCc1ccccc1)C(=O)O | 5.7 nM | 3.5 nM | 7 ×10⁻⁵ /s | 0.53 nM | 1.33 ×10⁵ /M/s | 0.16 nM | – | – | – | – | –
C[C@H](NC(=O)[C@H](Cc1ccc(O)cc1)NC(=O)COCCOCCNC(=O)CCOCCOCCOCCNC(=O)CCc1ccc(C(=C\C=C2\N(CCCCS(=O)(=O)O)c3ccc4c(S(=O)(=O)[O-])cc(S(=O)(=O)O)cc4c3C2(C)C)/C=C/C2=[N+](CCCCS(=O)(=O)O)c3ccc4c(S(=O)(=O)O)cc(S(=O)(=O)O)cc4c3C2(C)C)cc1)P(=O)(O)C[C@@H](CCc1ccccc1)C(=O)O | 5.3 nM | 5.7 nM | 4.8 ×10⁻⁵ /s | 0.24 nM | 2.03 ×10⁵ /M/s | 0.07 nM | – | inactive | inactive | inactive | inactive
CC(=O)N[C@@H](Cc1ccc(O)cc1)C(=O)N[C@@H](C)P(=O)(O)C[C@@H](CCc1ccccc1)C(=O)O | 1.7 nM | 2.6 nM | 7.6 ×10⁻⁵ /s | 0.53 nM | 1.44 ×10⁵ /M/s | 0.16 nM | Active | – | – | – | –

Continued by falling Ki (Carboxypeptidase A2), values first:

Ki (Carboxypeptidase A2) | Ki (Carboxypeptidase A4) | K [1] | Ki (Carboxypeptidase A1 [2]) | K [3] | Ki (Carboxypeptidase A1 [4]) | inhibition [7] | SMILES | inhibition [5] | inhibition [6] | inhibition (Papain (Carica papaya)) | inhibition (Bos taurus)
13.8 nM | 60.6 nM | – | – | – | – | – | CC(=O)N[C@@H](CO)C(=O)N[C@@H](C)P(=O)(O)C[C@@H](CCc1ccccc1)C(=O)O | – | – | – | –
7.8 nM | 5.4 nM | – | – | – | – | – | C[C@H](NC(=O)[C@H](Cc1ccc(O)cc1)NC(=O)COCCOCCN)P(=O)(O)C[C@@H](CCc1ccccc1)C(=O)O | – | – | – | –
4.6 nM | 38.6 nM | – | – | – | – | – | CC(=O)N[C@@H](CCC(=O)O)C(=O)N[C@@H](C)P(=O)(O)C[C@@H](CCc1ccccc1)C(=O)O | – | – | – | –
0.2 nM | 1.9 nM | – | – | – | – | – | CC(=O)N[C@@H](CC(C)C)C(=O)N[C@@H](Cc1ccccc1)P(=O)(O)C[C@@H](CCc1ccccc1)C(=O)O | – | – | – | –
